Laboratory results reported in ChEMBL document CHEMBL2010670, “Discovery of a clinical stage multi-kinase inhibitor sodium (E)-2-{2-methoxy-5-[(2',4',6'-trimethoxystyrylsulfonyl)methyl]phenylamino}acetate (ON 01910.Na): synthesis, structure-activity relationship, and biological activity” (J Med Chem, 2011).

Tests used:
BXPC-3 = assay: Cytotoxicity against human BxPC3 cells after 96 hrs by trypan blue exclusion assay; format: functional, cell-based; conditions: BXPC-3, 96 h
Summary of the method: (§1)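 Cells grown in DMEM or RPMI with 10% FBS and penicillin-streptomycin, seeded at 1.0 × 10⁵ cells/mL/well in 6-well dishes. Compound added at a range of concentrations 24 h after seeding. Viable cells counted by trypan blue exclusion from duplicate wells after 96 h of exposure; dose-response end point.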

Raji = assay: Cytotoxicity against human Raji cells after 96 hrs by trypan blue exclusion assay; format: functional, cell-based
Summary of the method: (§2)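 Cells grown in DMEM or RPMI with 10% FBS and 1 unit/mL penicillin-streptomycin, seeded at 1.0 × 10⁵ cells/mL/well in 6-well dishes; compound added 24 h later at various concentrations. After 96 h of treatment, viable cells counted by trypan blue exclusion in duplicate wells; dose-response end point.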

BT-474 = assay: Cytotoxicity against human BT474 cells after 96 hrs by trypan blue exclusion assay; format: functional, cell-based; conditions: BT-474, 96 h; summary of the method: as §1
MIA PaCa-2 = assay: Cytotoxicity against human MIAPaCa2 cells after 96 hrs by trypan blue exclusion assay; format: functional, cell-based; conditions: MIA PaCa-2, 96 h; summary of the method: as §1
[1] = Cytotoxicity against human WM1341D cells after 96 hrs by trypan blue exclusion assay; format: functional, cell-based; summary of the method: as §2
HFL1 [2] = assay: Cell cycle arrest in human HFL1 cells assessed as accumulation of cells in G2/M phase at 0.1 to 1 uM after 24 hrs by propidium iodide staining-based flow cytometric analysis; format: ADME; conditions: hfl1, 24 h
Summary of the method: (§3)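 DMEM with 10% FBS; 1.0 × 10⁶ cells/dish, treated 24 h after plating and harvested 24 h after treatment. Trypsinized cells were pooled with floating cells, PBS-washed and fixed in ice-cold 70% ethanol for ≥24 h. Cells were stained with propidium iodide plus RNase A for 30 min at 37 °C. DNA content was read by flow cytometry with cell-cycle modelling.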

AGS = assay: Cytotoxicity against human AGS cells after 96 hrs by trypan blue exclusion assay; format: functional, cell-based; summary of the method: as §1
T47D = assay: Cytotoxicity against human T47D cells after 96 hrs by trypan blue exclusion assay; format: functional, cell-based; summary of the method: as §2
[3] = Cytotoxicity against human WM278 cells after 96 hrs by trypan blue exclusion assay; format: functional, cell-based; conditions: WM278, 96 h; summary of the method: as §2
MCF7 = assay: Cytotoxicity against human MCF7 cells after 96 hrs by trypan blue exclusion assay; format: functional, cell-based; conditions: MCF7, 96 h; summary of the method: as §1
HFL1 [4] = assay: Cell cycle arrest in human HFL1 cells assessed as accumulation at G1 phase at 0.1 to 1 uM after 24 hrs by propidium iodide staining-based flow cytometric analysis; format: ADME; conditions: hfl1, 24 h; summary of the method: as §3
[5] = Cytotoxicity against human RF48 cells after 96 hrs by trypan blue exclusion assay; format: functional, cell-based; conditions: RF48, 96 h; summary of the method: as §2
BT-20 [6] = assay: Antitumor activity in human BT20 cells xenografted in NCR-nu/nu, Taconic mouse assessed as decrease in tumor volume at 200 mg/kg, ip administered every other day for 22 days relative to control; format: functional; conditions: route intraperitoneal
Summary of the method: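 Female athymic NCR-nu/nu mice received 0.5–1.0 x10⁷ BT20 cells subcutaneously in the hind leg. Dosing began about 14 days later, with tumors near 70 mm³. Groups of N=9 got 200 mg/kg in PBS or PBS vehicle, Q2D x 20. Two tumor dimensions were measured by caliper three times weekly, and V = L×S²×π/6. Body weight and toxicity signs were tracked. Group means ±SEM.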

CEM/C2 = assay: Resistance ratio of IC50 for human CEM cells to IC50 for multidrug-resistant human CEM/C2 cells; format: functional
Summary of the method: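 Cells were grown in DMEM or RPMI with 10% FBS and plated at 1.0 × 10⁵ cells/mL/well in 6-well dishes. Compound was added 24 h later at various concentrations for 96 h. Viable cells were counted from duplicate wells by trypan blue exclusion, and the IC50 of each line gave the ratio.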

HeLa = assay: Cytotoxicity against human HeLa cells after 96 hrs by trypan blue exclusion assay; format: functional, cell-based; summary of the method: as §1
2008 = assay: Cytotoxicity against human 2008 cells assessed as cell viability after 96 hrs by trypan blue exclusion; format: functional, cell-based; conditions: Homo sapiens, 2008, 96 h; summary of the method: as §1
U-266 = assay: Cytotoxicity against human U266 cells after 96 hrs by trypan blue exclusion assay; format: functional, cell-based; conditions: U-266, 96 h; summary of the method: as §2
MDA-MB-157 = assay: Cytotoxicity against human MDA-MB-157 cells after 96 hrs by trypan blue exclusion assay; format: functional, cell-based; conditions: MDA-MB-157, 96 h; summary of the method: as §1
NCI-H187 = assay: Cytotoxicity against human NCI-H187 cells after 96 hrs by trypan blue exclusion assay; format: functional, cell-based; conditions: NCI-H187, 96 h; summary of the method: as §1
DLD-1 = assay: Cytotoxicity against human DLD1 cells after 96 hrs by trypan blue exclusion assay; format: functional, cell-based; conditions: DLD-1, 96 h; summary of the method: as §1
CCRF-CEM = assay: Cytotoxicity against human CEM cells assessed as cell viability after 96 hrs by trypan blue exclusion; format: functional, cell-based; summary of the method: as §1
KB = assay: Cytotoxicity against human KB cells after 96 hrs by trypan blue exclusion assay; format: functional, cell-based; summary of the method: as §1
HEL = assay: Cytotoxicity against human HEL cells after 96 hrs by trypan blue exclusion assay; format: functional, cell-based; summary of the method: as §1
[7] = Cytotoxicity against human PS41 cells after 96 hrs by trypan blue exclusion assay; format: cell-based; conditions: PS41, 96 h; summary of the method: as §1
[8] = Aqueous solubility of the compound; format: physicochemical; conditions: water
NCI-H1975 = assay: Cytotoxicity against human NCI-H1975 cells after 96 hrs by trypan blue exclusion assay; format: functional, cell-based; conditions: NCI-H1975, 96 h; summary of the method: as §1
MOLT-4 = assay: Cytotoxicity against human MOLT4 cells after 96 hrs by trypan blue exclusion assay; format: functional, cell-based; conditions: MOLT-4, 96 h; summary of the method: as §1
BT-20 [9] = assay: Cytotoxicity against human BT20 cells after 96 hrs by trypan blue exclusion assay; format: functional, cell-based; conditions: BT-20, 96 h; summary of the method: as §1

solubility [8]: 28 mg/mL
Compound: COc1cc(OC)c(/C=C/S(=O)(=O)Cc2ccc(OC)c(NCC(=O)[O-])c2)c(OC)c1.[Na+] [RIGOSERTIB SODIUM]
IC50 (BXPC-3): 75 nM | IC50 (Raji): 75 nM | IC50 (BT-474): 50 nM | IC50 (MIA PaCa-2): 50 nM | IC50 [1]: 100 nM | Activity (HFL1 [2]): Toxic | IC50 (AGS): 80 nM | IC50 (T47D): 170 nM | IC50 [3]: 150 nM | IC50 (MCF7): 75 nM | Activity (HFL1 [4]): Toxic | IC50 [5]: 50 nM | fold change (FC) (BT-20 [6]): 2.5 | Ratio IC50 (CEM/C2): 2 | IC50 (HeLa): 100 nM | IC50 2008: 150 nM | IC50 (U-266): 25 nM | IC50 (MDA-MB-157): 75 nM | IC50 (NCI-H187): 80 nM | IC50 (DLD-1): 150 nM | IC50 (CCRF-CEM): 100 nM | IC50 (KB): 70 nM | IC50 (HEL): 50 nM | IC50 [7]: > 100000 nM | IC50 (NCI-H1975): 90 nM | IC50 (MOLT-4): 40 nM | IC50 (BT-20 [9]): 80 nM
